# PKA-R1A act – activates the PKA-R1A holoenzyme complex; PKA-R1A dissociation, Cy5-IP20 fluorescence polarization; scaled: DMSO 0%, 113 µM cGMP 100%; activation, % at 11.4 µM; 340,000 compounds, 0.083% hits; AID 504707;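 active means percent activation above the mean of all tested compounds plus 3 SD, cut at about 19% in these data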;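 further: higher means more PKAc released from R1A so a rise in polarization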
# CAL PDZ FP-1 – human CAL PDZ-peptide interaction inhibition. Q9HD26. purified CAL PDZ, TMR-peptide fluorescence polarization, 1 h. inhibition, % at 20 µM. 330,000 compounds, 0.02% hits;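 active means highest replicate inhibition of at least 40%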;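 further: plate controls were DMSO neutral control wells for no effect and unlabeled competitor peptide control wells for full effect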
#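 Assay system – tagged CAL PDZ protein CerCALP, purified · Timing – 1 h at RT · Compound – single point, 20 µM · Measured by – fluorescence polarization from S- and P-plane intensities, G-factor corrected · Evaluation – inhibition from polarization loss · Probe or stimulus – TMR reporter peptide T*-PRC34 · Buffer or medium – pH 7.4 phosphate-saline buffer, reducing agent, detergent, IgG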
# NTR1 ag – agonists of human neurotensin receptor NTR1; P30989; NTR1-U2OS beta-arrestin-GFP spot imaging, agonist mode; activation, % at 20 µM; 330,000 compounds, 0.17% hits; AID 493036;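 active means activation at or above 40% of the spot to cytoplasm intensity ratio, with at least 20 cells analyzed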;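 further: 0% = DMSO without peptide and 100% = 100 nM NTR1 peptide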
# CAL PDZ FP-2 – blocks peptide binding to the human CAL PDZ domain | purified CAL PDZ, TMR-peptide fluorescence polarization, 1 h | Q9HD26 | 300,000 compounds, 0.92% hits | AID 602252 | inhibition, % at 24.9 µM;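 active means mean inhibition of at least 30% with at least half of replicates also reaching 30%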;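 further: 0% = DMSO neutral control and 100% = excess unlabeled competitor peptide PRC23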
# PKA-R2B activ – PKA-R2B complex activation. PKA-R2B holoenzyme dissociation, Cy5-IP20 fluorescence polarization; R2B truncated from residue 108, S112A mutant; 0% DMSO only, 100% 113 µM cGMP. 340,000 compounds, 0.079% hits. activation, % at 11.4 µM. AID 504700. P22694+P31323;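 active means activation above a cutoff set at the mean over all compounds plus 3 SD, cut at about 18% in these data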;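 further: higher means more holoenzyme dissociation and a rise in polarization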
# Target sequence (P31323 whole entry, looked up, other chains not shown, the tested form may be a part): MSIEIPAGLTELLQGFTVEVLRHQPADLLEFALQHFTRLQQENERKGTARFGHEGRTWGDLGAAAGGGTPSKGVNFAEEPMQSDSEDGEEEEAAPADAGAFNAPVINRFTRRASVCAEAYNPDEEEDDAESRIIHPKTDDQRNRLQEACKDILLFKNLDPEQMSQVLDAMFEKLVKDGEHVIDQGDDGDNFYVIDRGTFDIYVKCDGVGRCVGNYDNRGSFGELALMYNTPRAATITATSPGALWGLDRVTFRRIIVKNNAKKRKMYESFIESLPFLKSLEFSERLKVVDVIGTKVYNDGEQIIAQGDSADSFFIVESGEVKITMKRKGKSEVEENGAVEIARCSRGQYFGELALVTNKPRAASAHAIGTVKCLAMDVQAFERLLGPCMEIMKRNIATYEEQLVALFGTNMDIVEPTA
# dFosB act – mouse delta FosB homodimer activation | P13346 | purified delta FosB, TAMRA-CDK5 oligo fluorescence polarization; percent of positive-control signal above neutral wells | activation, % at 25 µM | 340,000 compounds, 0.99% hits;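 active means mean activation above about 17%, with every replicate also reaching it, limit read from the data, passing the limit was not always enough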
# * = called active by the depositor; ? = inconclusive; nt = no result shown. In the library only some 2% were active in any assay of this set; here they are far more common.
SMILES,PKA-R1A act,CAL PDZ FP-1,NTR1 ag,CAL PDZ FP-2,PKA-R2B activ,dFosB act
COc1ccc(NC(=S)NC23CC4CC(CC(C4)C2)C3)cc1OC,15,1,5,-4,-6,-11
CCOC(=O)c1cccc(C2=CC(=O)C[C@H](c3ccc(Cl)cc3)C2)c1,-4,-1,6,1,-6,-9
CC(C)n1nccc1N(Cc1ccc(Br)cc1)S(=O)(=O)c1ccccc1,-4,-2,4,1,3,-9
CCOC(=O)C1=CNS(=O)(=O)NC1c1ccccc1 (centres undefined),-6,1,1,-3,5,4
CC(=O)NCCNC(=O)c1oc2ccccc2c1CSc1ncn[nH]1,-1,-1,0,72*,-12,-5
COc1cc2c(cc1OC)C(c1ccccc1)NC(C)(C)C2 (centres undefined),-6,0,0,0,-8,5
CCN(CC)CCCNc1nc2cc(OC)c(OC)cc2c2nc(-c3ccccc3)nn12,5,-2,-1,-14,-10,181*
CCc1cccc(NC(=O)CCNS(=O)(=O)c2ccc3[nH]c(=O)oc3c2)c1,-16,-1,-1,40*,8,5
CCC(=O)Oc1cccc(C(=O)Nc2cccc(NC(=O)c3ccco3)c2)c1,2,-3,-1,44*,-10,-17
Cc1ccc(-n2nc3c(N4CCC(C(=O)NCc5ccccc5C)CC4)nnc(C)c3c2C)cc1,-8,-3,10,-2,5,28*
COC(=O)CNC(=O)CN1C(=O)NC2(CCCc3ccccc32)C1=O (centres undefined),3,0,1,39*,-5,4
COc1ccc(O)c(C(=O)c2cc(C#N)c(=O)n(-c3ccc(Cl)cc3)c2)c1,-19,0,5,39*,-4,-9
Cc1cccc(-c2onc3ccc(C(=O)/C=C/N(C)C)cc23)c1,-14,-13,4,-8,5,-5
O=C(Cc1ccccc1)Nc1ccc(N2CCCC2)cc1,-8,-1,2,-5,-4,68*
Cc1cc(NC(=O)c2ccc3c(c2)C(=O)N(C2CCCCC2)C3=O)no1,-13,0,-1,-4,3,1
COc1cccc(COC(=O)C2CC(=O)N(Cc3ccccc3)C2)c1OC (centres undefined),-1,nt,nt,nt,1,nt
C/C(N)=C(/C#N)C(=O)COC(=O)Cc1coc2ccc3ccccc3c12,-7,-1,7,79*,5,-9
N#Cc1c(C(F)(F)F)cc(-c2ccccc2)[nH]c1=O,-1,-2,-1,36*,2,1
COc1ccc(NC(=O)Cn2c(=O)oc3cc(S(=O)(=O)N4CCCC4)ccc32)cc1,3,-1,2,nt,2,2
O=C(NN1CCOCC1)c1cc(-c2ccc(Br)cc2)nc2ccccc12,-9,0,-1,59*,4,-17
CCN1CCN(C(CNS(=O)(=O)c2ccccc2)c2ccccc2)CC1 (centres undefined),-4,0,0,43*,5,-8
O=C(/C=C/c1ccc(Cl)c([N+](=O)[O-])c1)Nc1ccc(N2CCCC2)cc1,9,-2,-2,-4,-9,28*
COC(=O)c1ccc(CN2C(=O)c3ccccc3S2(=O)=O)cc1,-9,nt,0,55*,3,-4
COc1cc(-n2ccnc2SC)c(Cl)cc1Cl,3,0,-1,54*,3,2
Cn1c(=O)c2[nH]c(Cc3ccsc3)nc2n(C)c1=O,-3,0,nt,-4,-3,-8
SMILES,PKA-R1A act,CAL PDZ FP-1,NTR1 ag,CAL PDZ FP-2,PKA-R2B activ,dFosB act
CCOC(=O)Cc1csc(NC(=O)/C=C/c2ccc(OC)cc2)n1,7,-3,0,32*,0,-27
Cc1ccc(Nc2nc(N)nc(CSc3nccn3C)n2)c(C)c1,2,-1,1,38*,4,-1
COc1ccc(C=NNC(=S)NN=Cc2ccc(OC)c(OC)c2)cc1OC,4,0,nt,0,5,2
CC(Oc1cccc(Cl)c1)C(=O)Nc1ccc(N2CCOCC2)cc1N1CCOCC1 (centres undefined),-7,-1,3,2,3,-6
Cc1cccc(S(=O)(=O)Nc2nc3ccccc3nc2OC(C)C)c1,-3,-1,0,0,-11,3
COc1cc(SC)ccc1C(=O)NC1CCCCC1,13,-1,-2,47*,8,-1
CC(C)(C)c1ccc(/C=N/N2CCN(c3ccccn3)CC2)cc1,nt,-1,0,53*,nt,2
COc1ccccc1NC(=O)Cn1nnc(C(=O)NCc2ccc3c(c2)OCO3)c1N,2,-1,0,-2,7,?
CC(C)N1CCc2c(sc(NC(=O)c3ccc(S(=O)(=O)N4CCc5ccccc54)cc3)c2C(N)=O)C1,4,-1,3,-5,-5,55*
CC(C)Oc1cccc(C(=O)C2CCCN(C(=O)CCn3cnnn3)C2)c1 (centres undefined),5,-1,0,77*,-6,-14
N=c1n(CC(=O)c2ccc(Br)s2)c2ccccc2n1Cc1ccccc1,-2,-2,10,38*,-6,25*
CN(C)CCCNC(=S)Nc1ccc(Oc2ccccc2)cc1,-6,1,-2,61*,9,-5
O=C(COc1ccc2c(c1)OCO2)Nc1ccc(Cl)cn1,-4,-2,1,-4,-3,8
CCn1c(SCC(=O)NC2CCCC2)nc2c(c1=O)SCC2,-4,nt,nt,nt,2,nt
O=C(Nc1cccnc1)c1cc(-c2ccc(Cl)cc2)on1,-7,-3,0,nt,-5,14
C=CCSc1ncnc2c1oc1nc3c(cc12)COC(C)(C)C3,-6,-1,2,84*,-8,6
CC[C@@H]1CCCCc2ccccc2[C@H](C(=O)C[C@H](O)CC(C)=O)OC1=O,-7,-1,0,54*,-2,-2
CC(NC(=O)c1c(F)cccc1Cl)c1ccc(-n2ccnc2)cc1 (centres undefined),-7,0,2,nt,4,7
CC(NC(=O)c1ccc(CS(C)(=O)=O)cc1)c1cccc2ccccc12 (centres undefined),10,0,0,-1,3,-2
Cc1cc(F)ccc1S(=O)(=O)N1CCCCC1CCNC(=O)C(=O)NCc1ccccn1 (centres undefined),-1,-1,2,-9,5,-3
COc1ccc(OCC(=O)NNc2c3ccccc3nc3ccccc23)cc1,4,3,58*,0,-2,0
COc1ccc([N+](=O)[O-])cc1NC(=O)CCN1CCOCC1,-2,-1,0,-3,-16,0
CCOP(=O)(/C(C#N)=C(/O)c1ccccc1)c1ccccc1 (centres undefined),2,0,-1,123*,-2,-1
